Measured values taken from ChEMBL document CHEMBL5131416, “Solid-phase synthesis and biological evaluation of piperazine-based novel bacterial topoisomerase inhibitors” (Bioorg Med Chem Lett, 2022).
Several values for one entry are separate records, joined by “and”; a condition that tells them apart may be missing. Equal values may be shown once.

What was measured:
DNA gyrase [1] = molecular target: DNA gyrase (Escherichia coli, UniProt P0AES4+P0AES6); assay: Inhibition of Escherichia coli DNA gyrase by fluorescence based microtiter plate reader assay; type: protein-complex assay
DNA gyrase [2] = molecular target: DNA gyrase (Staphylococcus aureus, UniProt P0A0K8+P20831); assay: Inhibition of Staphylococcus aureus DNA gyrase supercoiling activity using pNO1 plasmid DNA as substrate incubated for 30 mins by fluorescence based microtiter plate reader assay; type: protein-complex assay
Sequence of DNA gyrase (Staphylococcus aureus, UniProt P0A0K8+P20831) (P0A0K8 whole entry): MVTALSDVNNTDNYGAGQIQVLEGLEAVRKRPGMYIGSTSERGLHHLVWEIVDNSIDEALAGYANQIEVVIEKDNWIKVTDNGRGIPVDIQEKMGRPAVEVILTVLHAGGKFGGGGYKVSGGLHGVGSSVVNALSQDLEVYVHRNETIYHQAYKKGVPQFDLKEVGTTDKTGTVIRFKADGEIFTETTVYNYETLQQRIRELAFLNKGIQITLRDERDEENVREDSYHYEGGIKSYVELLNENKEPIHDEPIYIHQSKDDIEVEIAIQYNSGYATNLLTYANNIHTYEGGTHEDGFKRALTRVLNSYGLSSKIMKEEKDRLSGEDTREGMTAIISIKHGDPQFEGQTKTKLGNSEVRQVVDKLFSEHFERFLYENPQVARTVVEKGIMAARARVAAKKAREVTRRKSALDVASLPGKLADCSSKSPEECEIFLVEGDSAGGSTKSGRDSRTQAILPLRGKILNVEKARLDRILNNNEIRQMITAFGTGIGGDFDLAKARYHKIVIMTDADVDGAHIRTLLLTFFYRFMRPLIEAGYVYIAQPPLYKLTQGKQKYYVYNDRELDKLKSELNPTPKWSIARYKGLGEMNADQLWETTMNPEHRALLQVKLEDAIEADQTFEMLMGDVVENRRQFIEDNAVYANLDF
Sequence of DNA gyrase (Staphylococcus aureus, UniProt P0A0K8+P20831) (P20831 whole entry): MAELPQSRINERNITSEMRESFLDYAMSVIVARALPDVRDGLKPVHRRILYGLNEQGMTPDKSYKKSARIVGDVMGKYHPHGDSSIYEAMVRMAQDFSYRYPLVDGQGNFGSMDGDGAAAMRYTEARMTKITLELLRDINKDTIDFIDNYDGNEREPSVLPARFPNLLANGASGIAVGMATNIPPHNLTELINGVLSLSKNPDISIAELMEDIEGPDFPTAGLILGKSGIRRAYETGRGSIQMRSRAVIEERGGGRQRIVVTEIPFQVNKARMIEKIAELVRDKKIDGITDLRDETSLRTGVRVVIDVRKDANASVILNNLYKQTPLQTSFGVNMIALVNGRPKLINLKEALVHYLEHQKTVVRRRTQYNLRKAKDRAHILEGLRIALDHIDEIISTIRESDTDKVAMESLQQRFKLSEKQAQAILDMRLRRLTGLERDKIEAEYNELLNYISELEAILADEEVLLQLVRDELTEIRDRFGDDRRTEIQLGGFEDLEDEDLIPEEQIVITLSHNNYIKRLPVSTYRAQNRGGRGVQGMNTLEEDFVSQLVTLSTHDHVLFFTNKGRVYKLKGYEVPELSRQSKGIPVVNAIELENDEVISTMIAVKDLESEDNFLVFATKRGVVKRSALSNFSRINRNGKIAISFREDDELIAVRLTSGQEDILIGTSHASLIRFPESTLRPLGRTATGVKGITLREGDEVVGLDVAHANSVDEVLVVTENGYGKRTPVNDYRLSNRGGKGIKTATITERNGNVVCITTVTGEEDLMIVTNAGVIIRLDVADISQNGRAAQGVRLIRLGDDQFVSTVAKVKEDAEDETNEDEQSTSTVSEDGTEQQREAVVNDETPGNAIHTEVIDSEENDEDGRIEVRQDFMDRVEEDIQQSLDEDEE

Staphylococcus aureus [3] = assay: Antibacterial activity against methicillin-resistant Staphylococcus aureus CC398 assessed as inhibition of bacterial growth by broth microdilution method; type: functional
Topoisomerase IV = Topoisomerase IV (Staphylococcus aureus, UniProt P0C1S7+P0C1U9); assay: Inhibition of Staphylococcus aureus topoisomerase 4 using pNO1 plasmid DNA as substrate incubated for 30 mins by fluorescence based microtiter plate reader assay; type: protein-complex assay
Sequence of Topoisomerase IV (P0C1U9 whole entry): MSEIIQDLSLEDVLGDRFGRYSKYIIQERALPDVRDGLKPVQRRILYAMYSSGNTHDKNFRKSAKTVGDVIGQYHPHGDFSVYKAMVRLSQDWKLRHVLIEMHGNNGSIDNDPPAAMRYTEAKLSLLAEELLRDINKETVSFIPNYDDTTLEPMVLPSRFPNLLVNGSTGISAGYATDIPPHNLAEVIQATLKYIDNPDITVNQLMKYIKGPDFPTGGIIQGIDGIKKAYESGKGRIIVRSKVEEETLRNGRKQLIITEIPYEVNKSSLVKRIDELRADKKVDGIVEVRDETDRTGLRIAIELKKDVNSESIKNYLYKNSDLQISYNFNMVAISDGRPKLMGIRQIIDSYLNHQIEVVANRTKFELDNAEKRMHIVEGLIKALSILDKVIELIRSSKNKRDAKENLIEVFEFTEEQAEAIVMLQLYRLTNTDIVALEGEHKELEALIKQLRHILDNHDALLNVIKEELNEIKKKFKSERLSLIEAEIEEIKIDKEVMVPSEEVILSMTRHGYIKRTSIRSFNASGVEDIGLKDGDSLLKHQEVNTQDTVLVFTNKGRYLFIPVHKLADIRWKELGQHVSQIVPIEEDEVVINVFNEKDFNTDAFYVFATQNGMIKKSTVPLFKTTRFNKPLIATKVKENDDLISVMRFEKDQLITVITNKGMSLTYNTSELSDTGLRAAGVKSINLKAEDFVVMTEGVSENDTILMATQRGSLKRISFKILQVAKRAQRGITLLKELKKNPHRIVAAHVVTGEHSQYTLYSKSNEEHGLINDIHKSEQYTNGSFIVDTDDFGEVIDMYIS
Sequence of Topoisomerase IV (P0C1S7 whole entry): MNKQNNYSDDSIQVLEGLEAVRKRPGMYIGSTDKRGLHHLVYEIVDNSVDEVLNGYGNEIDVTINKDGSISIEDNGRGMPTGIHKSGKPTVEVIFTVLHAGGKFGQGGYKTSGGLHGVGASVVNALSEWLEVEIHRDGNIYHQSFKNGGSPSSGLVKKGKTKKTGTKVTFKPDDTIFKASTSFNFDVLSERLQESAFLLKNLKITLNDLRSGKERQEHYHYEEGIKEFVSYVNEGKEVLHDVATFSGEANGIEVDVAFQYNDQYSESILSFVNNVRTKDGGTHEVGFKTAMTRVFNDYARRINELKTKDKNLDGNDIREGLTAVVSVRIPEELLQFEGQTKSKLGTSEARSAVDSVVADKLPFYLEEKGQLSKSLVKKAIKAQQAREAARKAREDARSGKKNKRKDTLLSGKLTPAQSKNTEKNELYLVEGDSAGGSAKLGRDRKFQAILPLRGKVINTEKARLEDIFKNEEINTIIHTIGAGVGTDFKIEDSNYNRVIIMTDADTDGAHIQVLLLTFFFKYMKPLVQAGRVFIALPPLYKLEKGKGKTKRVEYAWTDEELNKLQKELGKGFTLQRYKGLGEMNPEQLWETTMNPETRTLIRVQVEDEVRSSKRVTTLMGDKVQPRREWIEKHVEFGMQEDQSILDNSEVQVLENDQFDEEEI

Staphylococcus aureus [4] = assay: Antibacterial activity against methicillin-susceptible Staphylococcus aureus NCTC 8325-4 assessed as inhibition of bacterial growth by broth microdilution method; type: functional
[5] = molecular target: Voltage-gated inwardly rectifying potassium channel KCNH2 (Homo sapiens, UniProt Q12809); assay: Inhibition of hERG by fluorescence polarization assay; type: toxicity
Sequence of Voltage-gated inwardly rectifying potassium channel KCNH2 (Q12809 whole entry): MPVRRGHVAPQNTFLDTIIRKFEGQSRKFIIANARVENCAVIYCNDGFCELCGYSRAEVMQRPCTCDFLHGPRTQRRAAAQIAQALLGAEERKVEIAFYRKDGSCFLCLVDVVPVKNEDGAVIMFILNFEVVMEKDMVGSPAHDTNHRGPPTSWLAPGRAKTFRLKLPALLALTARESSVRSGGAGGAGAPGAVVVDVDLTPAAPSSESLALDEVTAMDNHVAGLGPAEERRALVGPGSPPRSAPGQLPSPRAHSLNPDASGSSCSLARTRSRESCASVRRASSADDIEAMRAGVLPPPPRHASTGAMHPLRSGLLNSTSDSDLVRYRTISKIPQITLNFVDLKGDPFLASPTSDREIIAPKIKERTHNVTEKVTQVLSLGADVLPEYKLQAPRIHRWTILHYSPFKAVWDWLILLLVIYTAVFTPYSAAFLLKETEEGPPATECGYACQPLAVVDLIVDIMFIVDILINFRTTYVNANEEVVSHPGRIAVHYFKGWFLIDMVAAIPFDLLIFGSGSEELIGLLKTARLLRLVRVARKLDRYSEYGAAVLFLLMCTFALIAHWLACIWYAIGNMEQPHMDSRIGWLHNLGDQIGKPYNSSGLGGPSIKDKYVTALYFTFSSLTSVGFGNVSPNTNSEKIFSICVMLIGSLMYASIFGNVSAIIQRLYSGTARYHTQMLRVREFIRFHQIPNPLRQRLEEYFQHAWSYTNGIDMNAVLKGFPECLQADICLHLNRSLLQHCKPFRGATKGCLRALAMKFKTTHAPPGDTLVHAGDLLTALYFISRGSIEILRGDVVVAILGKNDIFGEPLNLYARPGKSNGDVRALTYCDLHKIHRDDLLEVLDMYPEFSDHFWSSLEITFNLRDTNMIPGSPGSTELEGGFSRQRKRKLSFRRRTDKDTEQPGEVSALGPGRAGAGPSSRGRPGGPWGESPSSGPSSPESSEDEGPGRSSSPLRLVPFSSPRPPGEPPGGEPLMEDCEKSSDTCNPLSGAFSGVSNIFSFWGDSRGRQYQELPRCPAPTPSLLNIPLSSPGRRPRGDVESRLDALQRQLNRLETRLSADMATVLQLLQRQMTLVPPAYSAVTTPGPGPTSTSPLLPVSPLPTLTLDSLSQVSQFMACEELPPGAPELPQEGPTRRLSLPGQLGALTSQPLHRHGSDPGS
How it was run: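 hERG inhibition was measured with a commercial Predictor hERG fluorescence-polarization kit.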

[6] = Staphylococcus aureus, CC398, read-out: MIC
[7] = Staphylococcus aureus, NCTC 8325-4, read-out: MIC

Structure (SMILES) | IC50 (DNA gyrase [1]) [µM] | IC50 (DNA gyrase [2]) [µM] | MIC (Staphylococcus aureus [3]; [6]) | IC50 (Topoisomerase IV) [µM] | MIC (Staphylococcus aureus [4]; [7]) | EC50 [5] [µM] | MIC (Staphylococcus aureus [3]) | MIC (Staphylococcus aureus [4]) [µg/mL]
COc1ccc2ncc(F)c(CCCN3CCN(CCSc4cccs4)C[C@@H]3C(=O)O)c2c1 | 5.4 | 0.37 | 0.2 µg/mL and 0.4 µM | 7.64 | 0.8 µM and 0.4 µg/mL | 17 | – | –
COC(=O)[C@@H]1CN(CCSc2cccs2)CCN1CCCc1c(F)cnc2ccc(OC)cc12 | – | – | > 50 µg/mL and > 99.3 µM | – | > 99.3 µM and > 50 µg/mL | 4 | – | –
COc1ccc2ncc(F)c([C@@H](O)CC[C@@H]3CCN(CCSc4cccs4)C[C@@H]3C(=O)O)c2c1 | 3.9 | 0.34 | 0.2 µg/mL and 0.4 µM | 8.8 | 0.8 µM and 0.4 µg/mL | 24 | – | –
COc1ccc2ncc(F)c(CCCN3CCN(Cc4ccccc4)C[C@@H]3C(=O)O)c2c1 | – | – | – | – | > 114 µM and > 50 µg/mL | 25 | – | –
COC(=O)[C@H]1CN(CCSc2cccs2)CCN1CCCc1c(F)cnc2ccc(OC)cc12 | 18.4 | 300 | > 50 µg/mL and > 99.3 µM | – | > 99.3 µM and > 50 µg/mL | 2 | – | –
COc1ccc2ncc(F)c(CCCN3CCN(CCSc4cccs4)C[C@@H]3C(=O)NC(=O)CC(=O)O)c2c1 | – | – | 12.5 µg/mL and 21.8 µM | – | 21.8 µM and 12.5 µg/mL | 0.5 | – | –
COc1ccc2ncc(F)c(CCCN3CCN(CCc4ccccc4)C[C@@H]3C(=O)O)c2c1 | – | 0.54 | 3.1 µg/mL and 6.9 µM | 12.6 | 14 µM and 6.3 µg/mL | 87 | – | –
COc1ccc2ncc(F)c(CCCN3CCN(C/C=C/c4ccccc4)C[C@@H]3C(=O)O)c2c1 | – | 0.19 | 0.2 µg/mL and 0.4 µM | 3.36 | 1.7 µM and 0.8 µg/mL | 38 | – | –
COc1ccc2ncc(F)c(/C=C\CN3CCN(CCSc4cccs4)C[C@@H]3C(=O)O)c2c1 | – | 0.28 | 3.1 µg/mL and 6.4 µM | 9.92 | 25.6 µM and 12.5 µg/mL | < 30 | – | –
COc1ccc2ncc(F)c(CCCN3CCN(C/C=C/c4cc(F)ccc4F)C[C@@H]3C(=O)O)c2c1 | 6.46 | 0.28 | 0.1 µg/mL and 0.2 µM | 2.41 | 0.4 µM and 0.2 µg/mL | 25 | – | –
COc1ccc2ncc(F)c(CCCN3CCN(CCCCc4ccccc4)C[C@@H]3C(=O)O)c2c1 | – | 0.37 | 3.1 µg/mL and 6.5 µM | 3.82 | 12.9 µM and 6.2 µg/mL | 21 | – | –
COc1ccc2ncc(F)c(CCCN3CCN(CCCc4ccccc4)C[C@@H]3C(=O)O)c2c1 | – | 0.46 | 0.4 µg/mL and 0.9 µM | 10.2 | 1.7 µM and 0.8 µg/mL | 17 | – | –
COc1ccc2ncc(F)c(CCCN3CCN(CCSc4cccs4)C[C@H]3C(=O)O)c2c1 | – | – | 1.6 µg/mL and 3.3 µM | – | 6.3 µM and 3.1 µg/mL | 26 | – | –
COc1ccc2ncc(F)c(CCCN3CCN(CCSc4cccs4)C[C@@H]3C(N)=O)c2c1 | – | – | – | – | 1.6 µM and 0.8 µg/mL | 2 | – | –
COc1ccc2ncc(F)c(/C=C/CN3CCN(CCSc4cccs4)C[C@@H]3C(=O)O)c2c1 | – | 0.68 | 0.8 µg/mL and 1.6 µM | 1.81 | 3.1 µM and 1.5 µg/mL | < 30 | – | –
COc1ccc2ncc(F)c(C#CCN3CCN(CCSc4cccs4)C[C@@H]3C(=O)O)c2c1 | – | 0.48 | 12.5 µg/mL and 25.7 µM | 2.47 | 51.5 µM and 25 µg/mL | < 30 | – | –
COc1ccc2ncc(F)c(C(O)CCN3CCN(CCSc4cccs4)C[C@@H]3C(=O)O)c2c1 (mixture of isomers; 19) | – | – | – | – | 24.7 µM and 12.5 µg/mL | < 30 | 0.8 ug ml-1 and 1.6 uM | –
COc1ccc2ncc(F)c(CCCN3CCN(C(=O)CSc4ccccc4)C[C@@H]3C(=O)O)c2c1 | – | – | – | – | > 100 µM and > 50 µg/mL | < 30 | – | –
COc1ccc2ncc(F)c(CCCN3CCN(C(=O)CCc4ccccc4)C[C@@H]3C(=O)O)c2c1 | – | – | > 50 µg/mL and > 104 µM | – | > 104 µM and > 50 µg/mL | – | – | –
COc1ccc2ncc(F)c(CCCN3CCN(C(=O)CSc4cccs4)C[C@@H]3C(=O)O)c2c1 | – | – | > 50 µg/mL and > 99.3 µM | – | > 99.3 µM and > 50 µg/mL | 7 | – | –
COc1ccc2ncc(F)c(C(O)CCN3CCN(CCSc4cccs4)C[C@@H]3C(=O)O)c2c1 (mixture of isomers; 20) | – | – | – | – | – | – | 6.2 ug ml-1 and 12.3 uM | 12.5
COc1ccc2ncc(F)c(CCCN3CCN(CCSc4cccs4)[C@@H](C(=O)O)C3)c2c1 | – | – | 1.6 µg/mL and 3.3 µM | – | 6.3 µM and 3.1 µg/mL | < 30 | – | –
